From ChEMBL document CHEMBL4325827, “Bifidenone: Structure-Activity Relationship and Advanced Preclinical Candidate” (J Med Chem, 2018)
pIC50: −log10 of the molar value.

Legend:
NCI-H460 = test: Antiproliferative activity against human NCI-H460 cells after 72 hrs by CellTiter 96 aqueous nonradioactive cell proliferation assay; type: functional, cell-based; conditions: NCI-H460, 72 h
Summary of the method: (§1)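 Antiproliferation in cultured tumour cells, at least 3 replicate wells per concentration per experiment. NCI-H460 came from ATCC. M14, NCI/ADR-RES, OVCAR-4, HCT-15, ACHN and SF-295 came from the National Cancer Institute. IC50 reported from single experiments where no SD is given.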

M14 = test: Antiproliferative activity against human M14 cells after 72 hrs by CellTiter 96 aqueous nonradioactive cell proliferation assay; type: functional, cell-based; conditions: M14, 72 h; summary of the method: as §1
[1] = Ratio of plasma concentration in Crl:NU(NCr)-Foxn1 nu mouse at 40 mg/kg, ip injected via vehicle consisting 40.5% propylene glycol, 2.7% tween-20, 31.5% PEG400, 15.3% ethanol and 10% water measured at 30 mins post injection to IC50 for human NCI-H460 cells; type: ADME, organism-based; conditions: in vivo, 0.5 h
[2] = Plasma concentration in Crl:NU(NCr)-Foxn1 nu mouse at 40 mg/kg, ip injected via vehicle consisting 45% propylene glycol, <3 % tween-20, 20% PEG400, 20% ethanol by LC-MS analysis; type: ADME, organism-based; conditions: in vivo
Summary of the method: (§2)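 Male Nu/Nu mice, some bearing NCI-H460 or LOX-IMVI xenografts, given a single ip dose at 3 mL/kg. Organic vehicle components were dissolved first, with the aqueous part added gradually. Mice were euthanized at 1 h or 3 h. Cardiac blood was taken into NaEDTA/NaF plasma separator tubes. Quantification used loratadine internal standard against a spiked blank-plasma curve. Tumours were run as duplicate ~200 mg samples homogenized in 3% SDS and extracted twice with ethyl acetate, assuming 1 g tissue = 1 mL.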

[3] = Plasma concentration in Crl:NU(NCr)-Foxn1 nu mouse at 40 mg/kg, ip injected via vehicle consisting 25% propylene glycol, 20% tween-20, 20% PEG400, 20% ethanol by LC-MS analysis; type: ADME, organism-based; conditions: in vivo; summary of the method: as §2
[4] = Plasma concentration in Crl:NU(NCr)-Foxn1 nu mouse at 40 mg/kg, ip injected via vehicle consisting 40% propylene glycol, 20% tween-20, 20% PEG400, 20% ethanol […] by LC-MS analysis; type: ADME, organism-based; conditions: in vivo; summary of the method: as §2
[5] = Ratio of plasma concentration in Crl:NU(NCr)-Foxn1 nu mouse at 40 mg/kg, ip injected via vehicle consisting 40.5% propylene glycol, 2.7% tween-20, 31.5% PEG400, 15.3% ethanol and 10% water measured at 1 hr post injection to IC50 for human NCI-H460 cells; type: ADME, organism-based; conditions: in vivo
[6] = Ratio of plasma concentration in Crl:NU(NCr)-Foxn1 nu mouse at 75 to 100 mg/kg, ip injected via vehicle consisting 40.5% propylene glycol, 2.7% tween-20, 31.5% PEG400, 15.3% ethanol and 10% water measured at 6 hrs post injection to IC50 for human NCI-H460 cells; type: ADME, organism-based; conditions: in vivo
[7] = Time at which plasma concentration stays above NCI-H460 IC50 in Crl:NU(NCr)-Foxn1 nu mouse xenografted with human NCI-H460 cells at 40 mg/kg, ip injected via vehicle consisting 40.5% propylene glycol, 2.7% tween-20, 31.5% PEG400, 15.3% ethanol and 10% water by LC-MS analysis; type: ADME, organism-based; conditions: in vivo
[8] = Time at which plasma concentration stays above NCI-H460 IC50 in Crl:NU(NCr)-Foxn1 nu mouse xenografted with human NCI-H460 cells at 40 mg/kg, ip injected via vehicle consisting 40% propylene glycol, 20% tween-20, 20% PEG400, and 20% ethanol by LC-MS analysis; type: ADME, organism-based; conditions: in vivo
UO-31 = test: Antiproliferative activity against taxane-resistant human UO31 cells after 72 hrs by CellTiter 96 aqueous nonradioactive cell proliferation assay; type: functional, cell-based; conditions: UO-31, 72 h
OVCAR-4 = test: Antiproliferative activity against taxane-resistant human OVCAR4 cells after 72 hrs by CellTiter 96 aqueous nonradioactive cell proliferation assay; type: functional, cell-based; conditions: OVCAR-4, 72 h; summary of the method: as §1
HCT-15 = test: Antiproliferative activity against taxane-resistant human HCT15 cells after 72 hrs by CellTiter 96 aqueous nonradioactive cell proliferation assay; type: functional, cell-based; conditions: HCT-15, 72 h; summary of the method: as §1
ACHN = test: Antiproliferative activity against taxane-resistant human ACHN cells after 72 hrs by CellTiter 96 aqueous nonradioactive cell proliferation assay; type: functional, cell-based; summary of the method: as §1
EKVX = test: Antiproliferative activity against taxane-resistant human EKVX cells after 72 hrs by CellTiter 96 aqueous nonradioactive cell proliferation assay; type: functional, cell-based
SF-295 = test: Antiproliferative activity against taxane-resistant human SF295 cells after 72 hrs by CellTiter 96 aqueous nonradioactive cell proliferation assay; type: functional, cell-based; conditions: SF-295, 72 h; summary of the method: as §1
NCI/ADR-RES = test: Antiproliferative activity against taxane-resistant human NCI/ADR-RES cells after 72 hrs by CellTiter 96 aqueous nonradioactive cell proliferation assay; type: functional, cell-based; summary of the method: as §1
[9] = Drug uptake in tumor of human NCI-H460 cells xenografted in Crl:NU(NCr)-Foxn1 nu mouse at 40 mg/kg, ip measured at 3 hrs post injection by LC-MS analysis; type: ADME, organism-based, Neoplasm; conditions: in vivo; summary of the method: as §2
[10] = Drug uptake in tumor of human LOXIMVI cells xenografted in Crl:NU(NCr)-Foxn1 nu mouse at 40 mg/kg, ip measured at 3 hrs post injection by LC-MS analysis; type: ADME, organism-based, Neoplasm; conditions: in vivo; summary of the method: as §2

Compound	pIC50 (NCI-H460)	pIC50 (M14)	further results
C=CC[C@H]1C[C@]2([C@@H](C)Cc3ccc(OC)c(C(N)=O)c3)OCOC2=CC1=O	7.18	7.92	
C=CC[C@H]1C[C@]2([C@@H](C)Cc3ccc(OC(C)=O)cc3)OCOC2=CC1=O	< 4.70	< 4.70	
C=CC[C@H]1C[C@]2([C@@H](C)Cc3cccc(OC)c3)OCOC2=CC1=O	4.97	5.06	
C=CC[C@H]1C[C@]2([C@H](C)Cc3ccc(OC)cc3)OCOC2=CC1=O	6.92	7.09	
C=CC[C@H]1C[C@]2([C@@H](C)Cc3ccc(OC)c(OC)c3)OCOC2=CC1=O		6.96	Ratio [1]: > 6; Drug uptake [2]: Active; Drug uptake [3]: Not Active; Drug uptake [4]: Active; Ratio [5]: > 3; Ratio [6]: > 4; Time [7]: 3 h; Time [8]: 1 h
C=CC[C@H]1C[C@]2([C@@H](C)Cc3cc(C#N)c(OC)cc3F)OCOC2=CC1=O	6.82	7.43	
C=CC[C@H]1C[C@]2(C(C)Cc3ccc(F)cc3)OCOC2=CC1=O (stereo partly drawn)	< 4.70	< 4.70	
C=CC[C@H]1C[C@]2([C@@H](C)Cc3ccccc3)OCOC2=CC1=O	5.01	5.29	
C=CC[C@H]1C[C@]2([C@@H](C)Cc3cc(O)c(OC)cc3F)OCOC2=CC1=O	7.48	8.05	
C=CC[C@H]1C[C@]2([C@@H](C)Cc3cnc(OC)c(OC)c3)OCOC2=CC1=O	< 4.70	< 4.70	
CC(=O)O[C@H]1C(=O)[C@@]2(C)[C@H]([C@H](OC(=O)c3ccccc3)[C@]3(O)C[C@H](OC(=O)[C@H](O)[C@@H](NC(=O)c4ccccc4)c4ccccc4)C(C)=C1C3(C)C)[C@]1(OC(C)=O)CO[C@@H]1C[C@@H]2O [PACLITAXEL]			pIC50 (UO-31): 6.62; pIC50 (OVCAR-4): < 6.22; pIC50 (HCT-15): 6.72; pIC50 (ACHN): 7.10; pIC50 (EKVX): 6.82; pIC50 (SF-295): 7.25; pIC50 (NCI/ADR-RES): < 5.05
C=CC[C@H]1C[C@]2([C@H](C)Cc3ccc(OC)c(OC)c3)OCOC2=CC1=O	6.49	6.52	
C=CC[C@H]1C[C@]2([C@@H](C)Cc3cnc(OC)cc3F)OCOC2=CC1=O	< 4.70	5.10	
C=CC[C@H]1C[C@]2([C@@H](C)Cc3ccc(OC)nc3)OCOC2=CC1=O	6.48	6.74	
C=CC[C@H]1C[C@]2([C@@H](C)Cc3ccc(OC)c(F)c3)OCOC2=CC1=O	7.05	8.10	
C=CC[C@H]1C[C@]2([C@@H](C)Cc3cc(OC)c(OC)cc3F)OCOC2=CC1=O	6.92	7.85	
C=CC[C@H]1C[C@]2([C@@H](C)Cc3ccc(OC)c(NC(C)=O)c3)OCOC2=CC1=O	6.51	7.07	
C=CC[C@H]1C[C@]2([C@@H](C)Cc3ccc(OC)c(C(=O)NC)c3)OCOC2=CC1=O	5.96	5.85	
C=CC[C@H]1C[C@]2([C@@H](C)Cc3ccc(OC)c(C)c3)OCOC2=CC1=O	6.20	6.39	
C=CC[C@H]1C[C@]2([C@@H](C)Cc3ccc(OC(F)(F)F)cc3)OCOC2=CC1=O	5.42	< 4.70	
C=CC[C@H]1C[C@]2([C@@H](C)Cc3ccc(OC)cc3)OCOC2=CC1=O	7.05	7.70	

Compound	pIC50 (NCI-H460)	pIC50 (M14)	further results
C=CC[C@H]1C[C@]2(C(C)Cc3ccc(OCC)cc3)OCOC2=CC1=O (stereo partly drawn)	6.55	6.19	
C=CC[C@H]1C[C@]2([C@@H](C)Cc3ccc(OC)c(Cl)c3)OCOC2=CC1=O	6.19	6.62	
C=CC[C@H]1C[C@]2(CCc3ccc(OC)c(OC)c3)OCOC2=CC1=O	5.49	5.70	
C=CC[C@H]1C[C@]2(C(C)Cc3ccc(OC)c(OC(C)=O)c3)OCOC2=CC1=O (stereo partly drawn)	6.96	7.80	
C=CC[C@@H]1C[C@]2([C@H](C)Cc3ccc(OC)c(OC)c3)OCOC2=CC1=O	< 5.40	< 5.40	
C=CC[C@H]1C[C@]2([C@H](C)Cc3ccc(OC)c(F)c3F)OCOC2=CC1=O	5.48	5.42	
C=CC[C@H]1C[C@]2([C@@H](C)Cc3ccc(OC)c(C#N)c3)OCOC2=CC1=O	6.47	6.74	
C=CC[C@H]1C[C@]2([C@H](C)Cc3cc(F)c(OC)cc3F)OCOC2=CC1=O	7.46	8.00	
C=CC[C@H]1C[C@]2(C(C)Cc3ccc(OC)c(N)c3)OCOC2=CC1=O (stereo partly drawn)	6.74	7.31	
C=CC[C@H]1C[C@]2([C@@H](C)Cc3cc(N)c(OC)cc3F)OCOC2=CC1=O	6.80	7.54	
C=CC[C@@H]1C[C@]2([C@@H](C)Cc3ccc(OC)c(OC)c3)OCOC2=CC1=O	< 5.40	< 5.40	
C=CC[C@H]1C[C@]2([C@@H](C)Cc3cc(C)c(OC)cc3F)OCOC2=CC1=O	6.19	6.64	
C=CC[C@H]1C[C@]2([C@@H](C)Cc3cc(NC(C)=O)c(OC)cc3F)OCOC2=CC1=O	7.15	7.28	
C=CC[C@H]1C[C@]2([C@@H](C)Cc3ccc(OC)c(O)c3)OCOC2=CC1=O	7.10	8.10	
C=CC[C@H]1C[C@]2([C@@H](C)Cc3ccc(OC)c(N4CCOCC4)c3)OCOC2=CC1=O	< 4.70	< 4.70	
C=CC[C@H]1C[C@]2([C@@H](C)Cc3ccc(O)cc3)OCOC2=CC1=O	< 4.70	< 4.70	
C=CC[C@H]1C[C@]2([C@@H](C)Cc3cc(F)c(OC)cc3F)OCOC2=CC1=O	7.23	7.52	Drug uptake [9]: Active
C=CC[C@H]1C[C@]2([C@@H](C)Cc3ccc(OC)cc3F)OCOC2=CC1=O	7.03	7.85	Drug uptake [10]: Active
C=CC[C@H]1C[C@]2([C@H](C)Cc3c(F)cc(OC)cc3F)OCOC2=CC1=O	5.60	6.49	
C=CC[C@H]1C[C@]2(C(CC)Cc3ccc(OC)c(OC)c3)OCOC2=CC1=O (mixture of isomers)	4.96	5.59	
C=CC[C@H]1C[C@]2(C(C)Cc3cc(C(N)=O)c(OC)cc3F)OCOC2=CC1=O (stereo partly drawn)	6.48	8.40	
